Screening data (PubChem)
CRFBP-R2 block: blocks CRF-induced signaling of the CRF-BP/CRF-R2 complex. 350,000 compounds, 0.59% hits. AID 588475. HEK293 CRF-R2/CRF-BP, CRF-induced calcium fluorescence. inhibition, % at 11.8 µM;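 active means inhibition of the ligand-induced calcium signal above about 50% at the single tested concentration, limit read from the data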
ANO1 activ: mouse TMEM16A channel activation, primary screen; Q8BHY3; HEK293 TMEM16A/YFP-H148Q/I152L, iodide quench fluorescence; hits give low values; B-score at 10 µM; 340,000 compounds, 0.3% hits;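 active means fluorescence-ratio B-score plate-corrected deviation score at least 3 library SD below zero, with starting fluorescence score within 5 deviations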;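 further: channel opened by trigger with iodide after compound preincubation; score built on the fluorescence ratio of max minus min over baseline; more negative score means more quench and so TMEM16A activation or potentiation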
CRFR2-BP ag: agonists of human CRF-binding protein/CRF-R2 receptor complex | 350,000 compounds, 0.46% hits | activation, % at 13.2 µM | AID 588473 | HEK293 CRF-R2/CRF-BP, calcium dye fluorescence (FLIPR); percent of saturating CRF peptide response;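 active means activation of at least 50%, plus an integration ratio under a set limit after plate pattern correction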
TAAR1 ag: agonists of human TAAR1. Q96RJ0. CHO RD-HGA16 TAAR1, Fluo-8 calcium fluorescence; vehicle wells 0%, saturating PEA agonist 100%. activation, % at 3 µM. 360,000 compounds, 0.99% hits;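 active means activation above the mean activation of all test compounds in the run plus 3 SD, cut at about 38% in these data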
Target sequence (Q96RJ0 whole entry, looked up): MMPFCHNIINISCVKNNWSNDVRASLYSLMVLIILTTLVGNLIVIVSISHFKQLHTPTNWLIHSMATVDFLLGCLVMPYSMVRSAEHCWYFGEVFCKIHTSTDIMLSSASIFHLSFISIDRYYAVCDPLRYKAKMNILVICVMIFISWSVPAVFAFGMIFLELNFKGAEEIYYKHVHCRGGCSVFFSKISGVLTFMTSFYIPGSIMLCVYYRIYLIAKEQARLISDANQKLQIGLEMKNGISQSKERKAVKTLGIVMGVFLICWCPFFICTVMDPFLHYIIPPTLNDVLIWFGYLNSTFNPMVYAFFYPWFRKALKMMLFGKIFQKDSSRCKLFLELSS
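Assay system: CHO-derived RD-HGA16 cells with stable Gα16 and human TAAR1; timing: 17-24 h seeding, 75 min 37 °C dye, 30 min RT; read-out: % activation from peak over basal fluorescence ratio, DMSO-to-PEA scaled; measured by: kinetic Fluo-8 calcium fluorescence; benchmarks: low control DMSO, high control PEA (EC100); doses: 3 µM single concentration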
TAAR1 antag: human TAAR1 antagonism; Q96RJ0; inhibition, % at 3 µM; CHO RD-HGA16 TAAR1, Fluo-8 calcium fluorescence, antagonist; 360,000 compounds, 1.5% hits;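 active means inhibition above a per-plate cutoff, the mean inhibition of test compounds on that plate plus 3 SD, cut at about 49% in these data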
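Material: RD-HGA16 CHO cells with stable hTAAR1 and Gα16; Dosing: single nominal final test compound concentration of 3 µM; Schedule: seeding 17-24 h prior, 75-min 37 °C, 30-min RT dye loading; Detection: kinetic Fluo-8 calcium fluorescence measurement; Measure: % inhibition from peak post-agonist over basal fluorescence ratio; Benchmarks: vehicle and agonist controls.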
ANO1 block: inhibitors of mouse TMEM16A calcium-activated chloride channel | AID 588511 | 310,000 compounds, 1.2% hits | Q8BHY3 | HEK293 TMEM16A/YFP iodide influx fluorescence, ionomycin | normalized B-score (activity score, 25-100; higher = stronger inhibition) at 10 µM;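 active means ratio plate-corrected score three or more library SD toward inhibition, starting fluorescence score within five deviations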;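 further: score derived from kinetic fluorescence span divided by baseline fluorescence per well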
Of the large screens only hits and unclear results are named; the others gave an inactive call; ! = not confirmed by another sample. Hits are enriched below; roughly 3.9% of the tested compounds scored in any of these assays.

COc1ccc2c(Cl)c(C(=O)N/N=C/c3ccc4c(c3)OCO4)sc2c1	none
O=C(Nc1ccc(F)cc1)C(c1ccncc1)N1CCN(CC(=O)N2CCCC2)CC1 (configuration not stated)	none (no result: CRFBP-R2 block, ANO1 activ, CRFR2-BP ag, ANO1 block)
CCc1ccc2oc(=O)cc(CN(C)Cc3ccccc3)c2c1	ANO1 block 100
C=CC[C@H](CC(=O)N(CCO)Cc1ccccc1)C(=O)N[C@H](COC(=O)[C@@H](CC=C)Cc1ccc(F)cc1)Cc1c[nH]c2ccccc12	TAAR1 antag 59 (no result: ANO1 block)
O=[N+]([O-])c1cc(C(F)(F)F)cc([N+](=O)[O-])c1NCCNC(=S)Nc1ccc(Cl)c(Cl)c1	ANO1 block 100
CCOC(=O)c1c(C(F)(F)C(F)(F)C(F)(F)C(F)(F)F)n[nH]c1C	CRFBP-R2 block 54.2
NC(N)=NC(N)=Nc1cccc2ccccc12	none
O=C(Nc1cc(Cl)ccc1Cl)N1CCN(C(=O)Nc2cc(Cl)ccc2Cl)CC1	none (no result: ANO1 block)
C=CCn1c(O)c2ccc(C(=O)N=NC(=O)COc3ccc(OC)cc3)cc2c1O	none
CC(C)NC(=O)C1(C)CSCC(=O)N1C1CCN(Cc2ccccc2)CC1 (configuration not stated)	none (no result: CRFBP-R2 block, ANO1 activ, CRFR2-BP ag, ANO1 block)
CCOC(=O)Cn1nc(C)n(-c2ccc(F)cc2)c1=O	none
CCN(Cc1ccccc1)C(=O)c1cc2c(=O)oc3ccc(C)cc3c2s1	TAAR1 antag 83
COc1cc2ccccc2cc1C(=O)N(CCN(C)C)c1nc2c(OC)ccc(OC)c2s1	CRFBP-R2 block 72.2
CN(C(=O)c1cc(S(=O)(=O)N2CCc3ccccc32)cn1C)C1CCCCC1	none
Cc1ccc(CN2CCC2(C)C(=O)NC2CCc3ccccc32)cc1 (configuration not stated)	none (no result: CRFBP-R2 block, ANO1 activ, CRFR2-BP ag, ANO1 block)
CC(C)(C)N(Cc1ccccc1)C(=O)CCc1ccccc1	none
C#CCN(C(=O)c1cc(COc2ccc(C)c(C)c2)on1)C1CCCCC1	none
COc1ccc(C2=Nn3c(nnc3-c3ccccc3F)SC2)cc1OCC1CC1	TAAR1 antag 52 (no result: ANO1 block)
O=c1[nH]c2ccc(Cl)cc2c(-c2ccccc2)c1SC(=S)N1CCOCC1	TAAR1 antag 56
CCCCCCCCCCOC(=O)Cn1c(COc2ccc(OC)cc2)[n+](C)c2ccccc21	ANO1 block 25! (no result: TAAR1 ag, TAAR1 antag)
O=C(NCc1ccccc1)c1ccc(Cl)cc1	CRFBP-R2 block 85.8 (no result: ANO1 activ)
Cc1cccc(N=Cc2[nH]c3ccc(Br)c(Cl)c3c2O)c1	CRFR2-BP ag 192
CSc1nsc(SC)c1C(=O)N1CCN(S(=O)(=O)c2ccc(C)cc2)C1C(C)C (configuration not stated)	TAAR1 antag 49.2
Cc1ccc(C)c(-c2cc(C(=O)NCc3cccs3)c3ccccc3n2)c1	TAAR1 antag 49
O=C(Nc1nnc(CCc2ccccc2)s1)c1cccc(F)c1	none
O=C1/C(=C/c2ccc(Br)cc2)Oc2cc(O)ccc21	ANO1 block 100
COc1ccc(NC(=O)C2(C)Cc3c(-c4ccc(N(C)C)cc4)ccnc3O2)cc1 (configuration not stated)	none (no result: CRFBP-R2 block, ANO1 activ, CRFR2-BP ag, ANO1 block)
COc1ccccc1N1CCN(c2ccc3c(c2)S(=O)(=O)c2cccc(C(=O)NCc4ccc(F)cc4)c2C3=O)CC1	TAAR1 antag 57 (no result: ANO1 activ, ANO1 block)
CCN(CC)Cc1cc(NC2=NS(=O)(=O)c3ccccc32)ccc1OC(=O)c1ccccc1	none
CN(C)CC(C)(C)CN=Cc1c(O)[nH]c2ccccc12	none
CN1C(=CC=C2C=C(I)C(=O)C(I)=C2)C(C)(C)c2ccccc21	none (no result: ANO1 block)
O=C(NCc1ccccc1Cl)[C@H]1CCCN1C(=O)[C@H]1CCCN1C(=O)c1cccc2ccccc12	none (no result: CRFBP-R2 block, ANO1 activ, CRFR2-BP ag, ANO1 block)
O=C(COC(=O)C1=NN(c2ccccc2)C(=O)CC1)Nc1ccc([N+](=O)[O-])cc1C(F)(F)F	none (no result: ANO1 block)
O/N=C(\CN1CCCCC1)c1ccccc1	none
O=C(NCc1cccc(F)c1)c1cccc2c1C(=O)c1ccc(N3CCC(Cc4ccccc4)CC3)cc1S2(=O)=O	CRFR2-BP ag 75 (no result: TAAR1 ag, TAAR1 antag, ANO1 block)
O=C1C=CC(=O)N1c1cccc(-c2ccccc2)c1	TAAR1 antag 68.7
CCCCCCCCSc1n[nH]c(N)n1	none
Cc1ccc(CNC(=O)Cn2nnc(C(=O)Nc3cccc(C)c3C)c2N)cc1	none
CCCCOc1ccc(C(=O)N2CCN(CC(=O)Nc3ccc(C)cc3)CC2)cc1OC	none
CCCCCCNC(=O)C(C#N)c1nc2ccccc2nc1N1CCCC1 (configuration not stated)	CRFR2-BP ag 181.6, TAAR1 antag 51.0
N/C(=N\OC(=O)COc1ccc(Cl)cc1Br)c1ccncc1	ANO1 activ -39 (no result: ANO1 block)
NC(=NCCc1c[nH]c2ccccc12)NC(=O)c1ccc(Cl)cc1	ANO1 block 100
COc1ccc(N(C(=O)Cc2cccs2)C(C(=O)NC2CCCC2)c2ccncc2)cc1OC (configuration not stated)	none
CC1(C(=O)NS(=O)(=O)c2ccccc2C(F)(F)F)CCN1C(=O)CC1CCCC1 (configuration not stated)	none (no result: CRFBP-R2 block, ANO1 activ, CRFR2-BP ag, ANO1 block)
Cc1c(C(=O)Nc2ccncc2)sc2nc(-c3ccccc3)cn12	TAAR1 antag 58
COc1cc(C(=O)Nc2nc(-c3ccc(F)cc3)cs2)ccc1OCC(=O)N1CCOCC1	ANO1 block 25
CC(=O)c1ccc(NC(=S)Nc2ccc(Br)c(Cl)c2)cc1	none
COc1ccccc1Oc1ccc2c(c1)C(=O)N(c1ccc(C)cc1)C2=O	ANO1 activ -6.1
COc1cccc(CNc2ccc([N+](=O)[O-])cc2Cl)c1O	ANO1 block 25
CC(C)C(=O)NCC(c1ccc2c(c1)OCO2)N1CCOCC1 (configuration not stated)	none
